ChEMBL document CHEMBL1131566, “(E)-3-(2-(N-phenylcarbamoyl)vinyl)pyrrole-2-carboxylic acid derivatives. A novel class of glycine site antagonists” (J Med Chem, 1998)
One block for each compound: values may come before it.

Assays:
[1] = molecular target: T1, Glutamate receptor ionotropic, NMDA 1 (Rattus norvegicus, UniProt P35439); assay: (§1) Inhibition of binding of [3H]glycine to N-methyl-D-aspartate glutamate receptor 1 from crude synaptic membranes prepared from adult rat cerebral cortex.; format: tissue-based
Summary of the method: (§2)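 Crude synaptic membranes from adult rat cerebral cortex are incubated 20 min at 4 °C in 50 mM Tris/citrate pH 7.10 with 20 nM [³H]glycine. Compounds come from 5 mM DMSO stocks, seven concentrations (0.1 nM to 100 μM) in duplicate, with a reference control. Ki is fitted by nonlinear curve fitting from ≥6-point curves, geometric mean of ≥3 experiments. Displacement at 100 μM is given as %SB.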

[2] = molecular target: T1, Glutamate receptor ionotropic, NMDA 1; assay: as §1; format: tissue-based; remark: listed apart in the source
[3] = molecular target: Glutamate receptor ionotropic, NMDA 1 (Rattus norvegicus) (UniProt P35439); assay: as §1; format: tissue-based; summary of the method: as §2
[4] = molecular target: Glutamate receptor ionotropic, kainate; assay: Inhibition of binding of [3H]-kainic acid to Ionotropic glutamate receptor kainate in crude synaptic membranes prepared from adult rat cerebral cortex.; format: cell membranes
Summary of the method: (§3)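 Rat cortical membrane binding, inhibition of [³H]CPP (NMDA glutamate site), [³H]AMPA or [³H]kainic acid. Compounds come from 5 mM DMSO stocks and are tested in duplicate at five concentrations (10 nM to 100 μM); a reference compound is included as control. Displacement at 100 μM is given as % specific binding.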

Glutamate NMDA receptor = assay: Compound was evaluated for its ability ot displace [3H]CPP binding to N-methyl-D-aspartate glutamate receptor; format: protein-complex assay; summary of the method: as §3
[5] = molecular target: T2, Glutamate receptor ionotropic, AMPA (Rattus norvegicus, UniProt P19490+P19491+P19492+P19493); assay: (§4) Displacement of the [3H]AMPA binding to Ionotropic glutamate receptor AMPA at 100 uM represented by the percent of specific binding(%SB); format: protein-complex assay; summary of the method: as §3
[6] = molecular target: T3, Glutamate receptor ionotropic, AMPA (Rattus norvegicus) (UniProt P19491+P19492+P19493+P19490); assay: Displacement of the ligand in the Ionotropic glutamate receptor AMPA site at 100 uM represented by the percent of specific binding(%SB); format: protein-complex assay; summary of the method: as §3
[7] = molecular target: Glutamate receptor ionotropic, NMDA 1 (Rattus norvegicus) (UniProt P35439); assay: Displacement of [3H]glycine binding to N-methyl-D-aspartate glutamate receptor 1 at 100 uM represented by the percent of specific binding(%SB); summary of the method: as §2
[8] = molecular target: Glutamate receptor ionotropic, kainate (Rattus norvegicus) (UniProt P22756+Q01812+P42260+P42264+Q63273); assay: Displacement of [3H]-kainic acid in the Ionotropic glutamate receptor kainate at 100 uM represented by the percent of specific binding (%SB); format: protein-complex assay; summary of the method: as §3
[9] = molecular target: T4, Glutamate NMDA receptor (Rattus norvegicus) (UniProt P35439+Q00959+Q00960+Q00961+Q62645+Q8VHN2+Q9R1M7); assay: Displacement of the ligand in the N-methyl-D-aspartate glutamate receptor at 100 uM represented by the percent of specific binding(%SB); format: protein-complex assay
[10] = molecular target: T4, Glutamate NMDA receptor (Rattus norvegicus); assay: Displacement of the [3H]CPP binding to N-methyl-D-aspartate glutamate receptor at 100 uM represented by the percent of specific binding(%SB); format: protein-complex assay; summary of the method: as §3
[11] = molecular target: Glutamate receptor ionotropic, kainate; assay: Inhibition of binding of [3H]-kainic acid to Ionotropic glutamate receptor kainate; format: protein-complex assay; summary of the method: as §3
[12] = molecular target: Glutamate receptor ionotropic, NMDA 1 (Rattus norvegicus) (UniProt P35439); assay: Compound was evaluated for its ability to displace [3H]-TCP binding to N-methyl-D-aspartate glutamate receptor 1. alpha value 0 indicates full antagonist.
Summary of the method: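 [³H]TCP binding runs 2 h at 30 °C in Tris/5mM HCl pH 7.7 with 1 μM glutamic acid. Nonspecific binding is defined with 30 μM (+)-MK801. Glycine concentration-response curves are run in the presence of increasing test-compound concentrations to derive α.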

[13] = molecular target: T3, Glutamate receptor ionotropic, AMPA (Rattus norvegicus); assay: as §4; format: protein-complex assay; summary of the method: as §3
[14] = molecular target: T2, Glutamate receptor ionotropic, AMPA; assay: Inhibition of binding of [3H]AMPA to Ionotropic glutamate receptor AMPA; format: protein-complex assay; summary of the method: as §3
[15] = Compound was evaluated for its ability ot displace [3H]CPP binding to NMDA receptor/glutamate site; summary of the method: as §3
[16] = Displacement of the [3H]CPP binding to NMDA receptor/glutamate site at 100 uM represented by the percent of specific binding(%SB); summary of the method: as §3

SMILES: O=C(/C=C/c1cc(-c2ccccc2)[nH]c1C(=O)O)Nc1ccccc1
Ki [1]: > 100000 nM

Ki [1]: 5750 nM
SMILES: CC(=O)c1c(C)[nH]c(C(=O)O)c1/C=C/C(=O)Nc1ccccc1

SMILES: O=C(O)CCc1c(C(=O)O)[nH]c2cc(Cl)cc(Cl)c12
IC50 [2]: 140 nM

SMILES: Cc1[nH]c(C(=O)O)c(/C=C/C(=O)Nc2ccccc2)c1-c1ccccc1
Ki [1]: > 100000 nM

Kb [3]: 470 nM
SMILES: Cc1ccc2c(O)cc(=O)c(=O)[nH]c2c1

SMILES: Cc1c(-c2ccc(Cl)cc2Cl)[nH]c(C(=O)O)c1/C=C/C(=O)Nc1ccccc1
Ki [1]: > 100000 nM

Log Ki [4]: > -4 | Log Ki (Glutamate NMDA receptor): > -4 | IC50 [5]: > 100000 nM | SB [6]: 11% | SB [7]: 100% | SB [8]: 0% | Ki [1]: 57.5 nM | SB [9]: 0%
SMILES: Cc1[nH]c(C(=O)O)c(/C=C/C(=O)Nc2ccccc2)c1Br

Ki [1]: 398 nM
SMILES: Cc1[nH]c(C(=O)O)c(/C=C/C(=O)Nc2ccccc2)c1C(C)C

Ki [1]: 316 nM
SMILES: Cc1[nH]c(C(=O)O)c(/C=C/C(=O)Nc2ccccc2)c1Cl

SMILES: Cc1c(/C=C/C(=O)Nc2ccccc2)c(C(=O)O)n(C)c1C
Ki [1]: > 100000 nM

SB [10]: 0% | Log Ki (Glutamate NMDA receptor): > -4 | Log Ki [11]: > -4 | Alpha [12]: 0 | SB [13]: 0% | SB [7]: 100% | SB [8]: 9% | Ki [1]: 200 nM | IC50 [14]: > 100000 nM
SMILES: Cc1[nH]c(C(=O)O)c(/C=C/C(=O)Nc2ccccc2)c1C

Log Ki [15]: > -4 | SB [16]: 0% | Log Ki [11]: > -4 | SB [13]: 10% | SB [7]: 100% | SB [8]: 5% | Ki [1]: 11.2 nM | IC50 [14]: > 100000 nM
SMILES: O=C(/C=C/c1c(C(=O)O)[nH]c(Br)c1Br)Nc1ccccc1

Ki [1]: 3310 nM
SMILES: O=C(/C=C/c1c(Br)c[nH]c1C(=O)O)Nc1ccccc1

Ki [1]: 6760 nM
SMILES: CCOc1c(C)[nH]c(C(=O)O)c1/C=C/C(=O)Nc1ccccc1

Ki [1]: 1150 nM
SMILES: O=C(/C=C/c1c(C(=O)O)[nH]c2c1CCC2)Nc1ccccc1

Ki [1]: 617 nM
SMILES: O=C(/C=C/c1c(C(=O)O)[nH]c2c1CCCC2)Nc1ccccc1

Ki [1]: 4790 nM
SMILES: Cc1[nH]c(C(=O)O)c(/C=C/C(=O)Nc2ccccc2)c1OCc1ccccc1

SMILES: O=C(/C=C/c1c(-c2ccccc2)c[nH]c1C(=O)O)Nc1ccccc1
Ki [1]: > 100000 nM

IC50 [2]: 13 nM
SMILES: Oc1ccc(-c2c(O)nc3cc(Cl)cc(Cl)c3c2O)cc1

IC50 [2]: 32 nM
SMILES: O=C(O)c1cc(O)c2c(I)cc(Cl)cc2n1

Ki [1]: 35.5 nM
SMILES: O=C(/C=C/c1c(C(=O)O)[nH]c(I)c1I)Nc1ccccc1

Ki [1]: 6170 nM
SMILES: Cc1c(C(C)C)[nH]c(C(=O)O)c1/C=C/C(=O)Nc1ccccc1

Ki [1]: 776 nM
SMILES: CCc1[nH]c(C(=O)O)c(/C=C/C(=O)Nc2ccccc2)c1C

SMILES: O=C(/C=C/c1c(C(=O)O)[nH]c(-c2ccccc2)c1-c1ccccc1)Nc1ccccc1
Ki [1]: > 100000 nM

SMILES: O=C(/C=C/c1cc[nH]c1C(=O)O)Nc1ccccc1
Ki [1]: > 100000 nM

SB [3]: 100% | Alpha [12]: 0
SMILES: O=C(/C=C/c1c(C(=O)O)[nH]c2cc(Cl)cc(Cl)c12)Nc1ccccc1

SMILES: Cc1c(-c2ccccc2)[nH]c(C(=O)O)c1/C=C/C(=O)Nc1ccccc1
Ki [1]: > 100000 nM

Ki [1]: 63100 nM
SMILES: Cc1cc(/C=C/C(=O)Nc2ccccc2)c(C(=O)O)[nH]1

Ki [1]: 42.7 nM
SMILES: Cc1[nH]c(C(=O)O)c(/C=C/C(=O)Nc2ccccc2)c1I

Ki [1]: 832 nM
SMILES: CCc1c(C)[nH]c(C(=O)O)c1/C=C/C(=O)Nc1ccccc1

IC50 [2]: 7.8 nM
SMILES: O=C(Nc1ccccc1)N[C@H]1C[C@H](C(=O)O)Nc2cc(Cl)cc(Cl)c21

SMILES: O=C(/C=C/c1c(C(=O)O)[nH]c(-c2ccccc2)c1Br)Nc1ccccc1
Ki [1]: > 100000 nM
